Tests used:
Format in all cases: functional
Rattus norvegicus [1] = test: Antiinflammatory activity measured as the percentage inhibition of edema in carrageenan induced rat paw after peroral administration of 200 mg/kg of compound; details: route oral
Outline: (§1)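 Female Wistar rats (120–150 g), 10 per dose, dosed orally with an aqueous suspension in 0.5% methocel (10 mL/kg) 1 h before 0.05 mL of 1% carrageenin in saline was injected into the right hind paw aponeurosis. Paw volume was read plethysmographically at injection and 4 h later. Inhibition is given relative to vehicle controls. Screening dose 200 mg/kg; 100 mg/kg was tested when inhibition exceeded 30%. Student's t test.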

Rattus norvegicus [2] = species on record: Rattus norvegicus; test: Compound was evaluated for its analgesic activity by Randall-Selitto test in comparison with that of Aspirine
Outline: (§2)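 Randall–Selitto pain threshold, measured on the inflamed right hind paw of male Wistar rats (170–200 g), 10 per dose. Edema was induced with 0.1 mL of 20% yeast suspension in saline. Oral dosing in 0.5% methocel (10 mL/kg), highest dose one-fifth of LD50, then scaling down through 100, 50, 20, 10, 5 and 2 mg/kg. Threshold read before dosing, then hourly for 6 h. Potency expressed relative to aspirin = 1.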

Rattus norvegicus [3] = test: (§3) Compound was evaluated for its antiinflammatory activity by adjuvant-induced polyarthritis test in rats at a dosage of 200 mg/kg administered orally; details: route oral
Outline: (§4)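 Female Wistar rats (130–150 g), 8 per dose. Killed Mycobacterium butyricum (0.6 mg in 0.1 mL mineral oil) was injected into the right hind plantar aponeurosis. Oral dosing in 0.5% methocel, once daily, curative scheme from day 14 to day 27. Read-outs: percent change in hind-paw volume versus controls; Newbould 0–4 lesion scores for front paws, tail and ears; plasma inflammation units by nephelometric turbidity before and after 30 min at 56 °C on day 27.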

Rattus norvegicus [4] = test: Compound was evaluated for its antiinflammatory activity in the cotton pellet induced granuloma(CPG) in normal rats at the dose 200 mg/kg p.o.; details: route oral
Outline: (§5)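 Male Wistar rats (150–180 g), 7 per group. Two sterile 50 mg cotton pellets were implanted subcutaneously in the interscapular region under ether. Oral dosing in 0.5% methocel (10 mL/kg) daily for 6 days, starting 6 h after surgery. Animals were killed 24 h after the last dose; pellets with granuloma were dried 24 h at 80 °C. Percent inhibition versus vehicle controls.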

Rattus norvegicus [5] = test: as §3; parameters: unit not given beside the values; details: route oral; outline: as §4
Rattus norvegicus [6] = species on record: Rattus norvegicus; test: Compound was evaluated for its antipyretic activity by antipyresis effect in comparison with that of Aspirin.
Outline: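 Male Sprague-Dawley rats (120–150 g), 6 per dose, starved 18 h and kept at 24 °C; rats above 38 °C were excluded. Fever was induced by subcutaneous 1 mL of filtered 5% peptone preincubated 48 h at 37 °C. Oral doses as in the analgesic test (top dose one-fifth of LD50, stepping down). Rectal thermocouple readings from 4 h after injection, then hourly for 4 h. Activity relative to aspirin = 1.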

Rattus norvegicus [7] = test: Compound was evaluated for its gastroulcerogenic effect in rats at a peroral dose of 200 mg/kg, P<0.05.; details: route oral
Rattus norvegicus [8] = test: Antiinflammatory activity was measured as the percentage inhibition of edema in carrageenan induced rat paw after peroral administration of 100 mg/kg of compound; details: route oral; outline: as §1
Rattus norvegicus [9] = test: Compound was evaluated for its antiinflammatory activity in the cotton pellet induced granuloma (CPG) in normal rats at the dose 200 mg/kg p.o.; details: route oral; outline: as §5
Rattus norvegicus [10] = species on record: Rattus norvegicus; test: Compound was evaluated for its analgesic activity by Randall-Selitto test in comparison with that of Aspirin; outline: as §2
Rattus norvegicus [11] = test: Compound was evaluated for its gastroulcerogenic effect in rats at a peroral dose of 200 mg/kg; details: route oral
Rattus norvegicus [12] = test: Compound was evaluated for its antiinflammatory activity in the cotton pellet induced granuloma(CPG) in normal rats at the dose 50 mg/kg p.o.; details: route oral; outline: as §5
Rattus norvegicus [13] = test: Compound was evaluated for its antiinflammatory activity in the cotton pellet induced granuloma(CPG) in normal rats at the dose 100 mg/kg p.o.; details: route oral; outline: as §5
Rattus norvegicus [14] = test: (§6) Compound was evaluated for its antiinflammatory activity by adjuvant-induced polyarthritis test in rats at a dosage of 100 mg/kg administered orally; parameters: unit not given beside the values; details: route oral; outline: as §4
Rattus norvegicus [15] = test: as §6; details: route oral; outline: as §4

Compound: Cn1c(-c2ccc(OCC(=O)O)cc2)nc2c3ccccc3ccc21
- inhibition in vivo at 200 mg/kg (Rattus norvegicus [1]): 7%

Compound: CCn1c(-c2ccc(OC)cc2)nc2c3ccccc3ccc21
- Activity (Rattus norvegicus [2]): 1.1
- inhibition in vivo at 200 mg/kg (Rattus norvegicus [1]): 52%
- Arthritis scores (Rattus norvegicus [3]): 21
- Inflammation units (Rattus norvegicus [3]): 35
- inhibition in vivo at 200 mg/kg (Rattus norvegicus [4]): 31%
- Mean volume of hind paws (Rattus norvegicus [5]): 21
- Activity (Rattus norvegicus [6]): 2.9
- Ulcerogenic index (Rattus norvegicus [7]): 0.09
- inhibition in vivo at 100 mg/kg (Rattus norvegicus [8]): 49%

Compound: COc1ccc(-c2nc3c4ccccc4ccc3n2C2CCCCC2)cc1
- inhibition in vivo at 200 mg/kg (Rattus norvegicus [1]): 16%

Compound: COc1ccccc1-c1nc2c3ccccc3ccc2n1C
- inhibition in vivo at 200 mg/kg (Rattus norvegicus [1]): 0%

Compound: COc1ccc(-c2nc3c4ccccc4ccc3n2C)cc1
- inhibition in vivo at 200 mg/kg (Rattus norvegicus [1]): 53%
- Arthritis scores (Rattus norvegicus [3]): 40
- Inflammation units (Rattus norvegicus [3]): 46
- Mean volume of hind paws (Rattus norvegicus [5]): 33
- Activity (Rattus norvegicus [6]): 1
- Ulcerogenic index (Rattus norvegicus [7]): 0.31
- inhibition in vivo at 200 mg/kg (Rattus norvegicus [9]): 40%
- Activity (Rattus norvegicus [10]): 1.2
- inhibition in vivo at 100 mg/kg (Rattus norvegicus [8]): 41%

Compound: COc1ccc(-c2nc3c4ccccc4ccc3n2C2CC2)cc1
- Activity (Rattus norvegicus [2]): 0.7
- inhibition in vivo at 200 mg/kg (Rattus norvegicus [1]): 56%
- inhibition in vivo at 200 mg/kg (Rattus norvegicus [4]): 11%
- Activity (Rattus norvegicus [6]): 0.8
- Ulcerogenic index (Rattus norvegicus [11]): 0.29
- inhibition in vivo at 100 mg/kg (Rattus norvegicus [8]): 53%

Compound: Cn1c(-c2ccc(O)cc2)nc2c3ccccc3ccc21
- inhibition in vivo at 200 mg/kg (Rattus norvegicus [1]): 4%

Compound: CCC(C)n1c(-c2ccc(OC)cc2)nc2c3ccccc3ccc21 (centres undefined)
- inhibition in vivo at 200 mg/kg (Rattus norvegicus [1]): 18%

Compound: Cc1ccc(-c2nc3c4ccccc4ccc3n2C)cc1
- inhibition in vivo at 200 mg/kg (Rattus norvegicus [1]): 21%

Compound: COc1ccc(-c2nc3c4ccccc4ccc3n2C(C)CO)cc1 (centres undefined)
- inhibition in vivo at 200 mg/kg (Rattus norvegicus [1]): 35%
- inhibition in vivo at 100 mg/kg (Rattus norvegicus [8]): 31%

Compound: CC(=O)Oc1ccccc1C(=O)O [ASPIRIN]
- Activity (Rattus norvegicus [2]): 1
- Activity (Rattus norvegicus [6]): 1
- Ulcerogenic index (Rattus norvegicus [7]): 1.6
- inhibition in vivo at 50 mg/kg (Rattus norvegicus [12]): 24%

Compound: COc1ccc(-c2nc3c4ccccc4ccc3n2CCO)cc1
- inhibition in vivo at 200 mg/kg (Rattus norvegicus [1]): 11%

Compound: Cn1c(-c2cccs2)nc2c3ccccc3ccc21
- Activity (Rattus norvegicus [2]): 1
- inhibition in vivo at 200 mg/kg (Rattus norvegicus [1]): 40%
- Arthritis scores (Rattus norvegicus [3]): 24
- Inflammation units (Rattus norvegicus [3]): 18
- inhibition in vivo at 200 mg/kg (Rattus norvegicus [4]): 31%
- Mean volume of hind paws (Rattus norvegicus [5]): 23
- Activity (Rattus norvegicus [6]): 0.9
- Ulcerogenic index (Rattus norvegicus [11]): 0.12
- inhibition in vivo at 100 mg/kg (Rattus norvegicus [8]): 31%

Compound: CN(C)c1ccc(-c2nc3c4ccccc4ccc3n2C)cc1
- inhibition in vivo at 200 mg/kg (Rattus norvegicus [1]): 68%
- Ulcerogenic index (Rattus norvegicus [7]): 1.07
- inhibition in vivo at 100 mg/kg (Rattus norvegicus [13]): 24%
- inhibition in vivo at 100 mg/kg (Rattus norvegicus [8]): 54%

Compound: CC(=O)Nc1ccc(-c2nc3c4ccccc4ccc3n2C)cc1
- inhibition in vivo at 200 mg/kg (Rattus norvegicus [1]): 35%
- inhibition in vivo at 100 mg/kg (Rattus norvegicus [8]): 29%

Compound: CCOc1ccc(-c2nc3c4ccccc4ccc3n2C)cc1
- Activity (Rattus norvegicus [2]): 0.3
- inhibition in vivo at 200 mg/kg (Rattus norvegicus [1]): 45%
- Arthritis scores (Rattus norvegicus [3]): 43
- Inflammation units (Rattus norvegicus [3]): 60
- inhibition in vivo at 200 mg/kg (Rattus norvegicus [4]): 40%
- Mean volume of hind paws (Rattus norvegicus [5]): 25
- Activity (Rattus norvegicus [6]): 2.2
- Ulcerogenic index (Rattus norvegicus [7]): 0.21
- inhibition in vivo at 100 mg/kg (Rattus norvegicus [8]): 37%

Compound: C=Cn1c(-c2ccc(OC)cc2)nc2c3ccccc3ccc21
- Activity (Rattus norvegicus [2]): 1.1
- inhibition in vivo at 200 mg/kg (Rattus norvegicus [1]): 58%
- Mean volume of hind paws (Rattus norvegicus [14]): 34
- Arthritis scores (Rattus norvegicus [15]): 39
- Inflammation units (Rattus norvegicus [15]): 61
- inhibition in vivo at 200 mg/kg (Rattus norvegicus [4]): 31%
- Activity (Rattus norvegicus [6]): 6.9
- Ulcerogenic index (Rattus norvegicus [11]): 0.3
- inhibition in vivo at 100 mg/kg (Rattus norvegicus [8]): 48%

Compound: Cn1c(-c2ccncc2)nc2c3ccccc3ccc21
- Activity (Rattus norvegicus [2]): 2.4
- inhibition in vivo at 200 mg/kg (Rattus norvegicus [1]): 63%
- Arthritis scores (Rattus norvegicus [3]): 10
- Inflammation units (Rattus norvegicus [3]): 3
- inhibition in vivo at 200 mg/kg (Rattus norvegicus [4]): 33%
- Mean volume of hind paws (Rattus norvegicus [5]): 20
- Activity (Rattus norvegicus [6]): 1.4
- Ulcerogenic index (Rattus norvegicus [11]): 0.31
- inhibition in vivo at 100 mg/kg (Rattus norvegicus [8]): 44%

Compound: CCCCn1c(-c2ccc(OC)cc2)nc2c3ccccc3ccc21
- inhibition in vivo at 200 mg/kg (Rattus norvegicus [1]): 25%

Compound: CC(C)Oc1ccc(-c2nc3c4ccccc4ccc3n2C)cc1
- inhibition in vivo at 200 mg/kg (Rattus norvegicus [1]): 31%
- inhibition in vivo at 100 mg/kg (Rattus norvegicus [8]): 25%

Compound: COc1ccc(-c2nc3c4ccccc4ccc3n2CC(C)C)cc1
- inhibition in vivo at 200 mg/kg (Rattus norvegicus [1]): 30%

Compound: Cl.Cl.Cn1c(-c2cccnc2)nc2c3ccccc3ccc21
- inhibition in vivo at 200 mg/kg (Rattus norvegicus [1]): 12%

— ChEMBL document CHEMBL1122649, “3-Alkyl-2-aryl-3H-naphth[1,2-d]imidazoles, a novel class of nonacidic antiinflammatory agents” (J Med Chem, 1984)
